4 compounds from ChEMBL document CHEMBL4184131, “Cyclotheonellazoles A-C, Potent Protease Inhibitors from the Marine Sponge Theonella aff. swinhoei” (J Nat Prod, 2017) can be followed below.

Assay [1] can be described thus: Inhibition of chymotrypsin (unknown origin) incubated for 30 mins using Suc-Gly-Gly-phenylalanine-p-nitroanilide substrate by spectrophotometry. On the set-up: species or system Homo sapiens. The method in brief:
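In Tris buffer (0.6 g Tris HCl/100 mL, pH 7.5), enzyme and Suc-Gly-Gly-Phe-p-nitroanilide substrate each dissolved in buffer at 1 mg/mL. Enzyme and sample preincubated 5 min at 37 °C, then substrate added. Absorbance at 405 nm read kinetically over 30 min. Samples from 1 mg/mL DMSO stock serially diluted; IC50 fitted by four-parameter logistic model.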

Assay [2] relates to Plasmodium falciparum. The assay can be described thus: Antiplasmodial activity against Plasmodium falciparum assessed as inhibition of parasite growth incubated for 48 hrs by colorimetry based p-LDH assay. In kind it is functional, organism-based.
Assay [3] in a line: Inhibition of elastase (unknown origin) incubated for 20 mins using N-Suc-Ala-Ala-Ala-p-nitroanilide substrate by spectrophotometry. Set-up: species or system Homo sapiens. An outline of the steps: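 Tris buffer (2.422 g Tris HCl/100 mL, pH 8.0). Enzyme stock 75 mg/mL and N-Suc-Ala-Ala-Ala-p-nitroanilide stock 0.9 mg/mL, both in buffer. Enzyme with sample preincubated 20 min at 30 °C before substrate addition. Absorbance at 405 nm followed kinetically over 20 min. Serial dilutions from 1 mg/mL DMSO stock; IC50 from four-parameter logistic fit.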

The subject of assay [4] is Plasmodium falciparum. The assay can be described thus: Antiplasmodial activity against Plasmodium falciparum. The class given is functional, organism-based.

Converted amounts (≈) assume the structure as drawn. Starred links: 1 amine or outer side, 2 acyl side, 3 side chain; linkers in the order of their positions; H or OH if unused. Positions of bridges follow the written chain, without caps; N, C: chain ends. Non-standard residues stand in square brackets, D forms with d. Residues, ends and D or L forms follow the SMILES beside them. *: point of attachment. X2 = O=C(/C=C/c1csc([C@H](Cc2ccc(O)cc2)N[*:1])n1)[*:2]; X1 = CC[C@H](C)[C@H](N[*:1])C(=O)C(=O)[*:2]; Benzoyl(4-OH) = O=C(c1ccc(O)cc1)*; Cya = N[C@@H](CS(=O)(=O)O)C(=O)O; Nva = CCC[C@H](N)C(=O)O; Abu = CC[C@H](N)C(=O)O; Dap = NC[C@H](N)C(=O)O

A word on the IC50: it is the point on the concentration scale where inhibition reaches its midpoint. Turning to `CC[C@@H]1NC(=O)[C@@H](NC(=O)[C@H](C)NC(=O)CNC(=O)c2ccc(O)cc2)CNC(=O)[C@H](CS(=O)(=O)[O-])NC(=O)/C=C/c2csc(n2)[C@H](Cc2ccc(O)cc2)NC(=O)C(=O)[C@H]([C@@H](C)CC)NC1=O.[Na+]` ({Benzoyl(4-OH)}-GA[Dap][Abu][X1][X2][Cya]; lactam 3-C), the IC50 in assay [1] is 2.3 nM; in assay [2], greater than 20 mg/L; in assay [3], 0.099 nM.
The corresponding values for `CC[C@H](C)[C@@H]1NC(=O)[C@H](CC(C)C)NC(=O)[C@@H](NC(=O)[C@H](C)NC(=O)CNC(=O)c2ccc(O)cc2)CNC(=O)[C@H](CS(=O)(=O)[O-])NC(=O)/C=C/c2csc(n2)[C@H](Cc2ccc(O)cc2)NC(=O)C1=O.[Na+]` ({Benzoyl(4-OH)}-GA[Dap]L[X1][X2][Cya]; lactam 3-C) are 2.8 nM, greater than 20 mg/L and 0.1 nM.
On to `CO[C@H]1C[C@H](CC[C@H](C)[C@H](O)[C@H](C)[C@H]2OC(=O)/C=C/C(C)=C/C[C@H](O)C[C@@H]3C=CC[C@@H](C[C@H](OC)[C@@H](C)[C@@H](O)C[C@@H](O)[C@H](C)[C@@H]([C@@H](C)[C@@H](O)[C@@H](C)CC[C@H]4C[C@H](OC)C[C@H](C)O4)OC(=O)/C=C/C(C)=C/C[C@H](O)C[C@@H]4C=CC[C@@H](C[C@H](OC)[C@@H](C)[C@@H](O)C[C@@H](O)[C@@H]2C)O4)O3)O[C@@H](C)C1` [Swinholide A], for which the IC50 in assay [4] is 4.75 mg/L (≈ 3.42 µM).
As for `CCC[C@@H]1NC(=O)[C@@H](NC(=O)[C@H](C)NC(=O)CNC(=O)c2ccc(O)cc2)CNC(=O)[C@H](CS(=O)(=O)[O-])NC(=O)/C=C/c2csc(n2)[C@H](Cc2ccc(O)cc2)NC(=O)C(=O)[C@H]([C@@H](C)CC)NC1=O.[Na+]` ({Benzoyl(4-OH)}-GA[Dap][Nva][X1][X2][Cya]; lactam 3-C), the figures for the IC50 in assay [1], in assay [2] and in assay [3] were 0.62 nM, greater than 20 mg/L and 0.034 nM, respectively.
